Laboratory results from ChEMBL document CHEMBL1141034, “Optimization of the in vitro and in vivo properties of a novel series of 2,4,5-trisubstituted imidazoles as potent cholecystokinin-2 (CCK2) antagonists” (J Med Chem, 2005).
Calls of active or inactive are those of the source. No cut-off for these calls is given here.

What was measured:
[1] = biological target: T1, Gastrin/cholecystokinin type B receptor (Mus musculus, UniProt P56481); assay: Concentration required to inhibit the binding of 20 pM [125I]-BH-CCK-8S radioligand to mouse cortical membrane CCK2 receptor
T1 sequence (P56481 whole entry): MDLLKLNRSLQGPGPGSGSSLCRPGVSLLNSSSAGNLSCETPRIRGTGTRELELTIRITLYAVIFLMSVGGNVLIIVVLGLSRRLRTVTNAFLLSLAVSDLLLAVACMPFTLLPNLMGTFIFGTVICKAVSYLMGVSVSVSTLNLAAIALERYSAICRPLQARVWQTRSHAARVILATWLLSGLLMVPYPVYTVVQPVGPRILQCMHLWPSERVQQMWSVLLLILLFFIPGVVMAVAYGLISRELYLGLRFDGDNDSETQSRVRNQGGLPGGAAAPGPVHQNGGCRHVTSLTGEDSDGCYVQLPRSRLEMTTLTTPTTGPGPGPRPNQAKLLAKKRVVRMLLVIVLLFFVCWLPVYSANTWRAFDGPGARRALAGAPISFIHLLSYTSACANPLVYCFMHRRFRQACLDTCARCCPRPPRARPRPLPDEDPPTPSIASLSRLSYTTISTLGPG
Summary of the method: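 Mouse cerebral cortex homogenates. Competition with 20 pM [125I]BH-CCK-8S for CCK2 sites, reported as pKI. At least three separate experiments give ± SEM. Where only two experiments were run, no error is given (approximate SEM 0.1 log units).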

[2] = biological target: T2, Cholecystokinin receptor type A (Cavia porcellus, UniProt Q63931); assay: Concentration required to inhibit the binding of 20 pM [125I]BH-CCK-8S radioligand to guinea pig pancreas CCK1 receptor
T2 sequence (Q63931 whole entry): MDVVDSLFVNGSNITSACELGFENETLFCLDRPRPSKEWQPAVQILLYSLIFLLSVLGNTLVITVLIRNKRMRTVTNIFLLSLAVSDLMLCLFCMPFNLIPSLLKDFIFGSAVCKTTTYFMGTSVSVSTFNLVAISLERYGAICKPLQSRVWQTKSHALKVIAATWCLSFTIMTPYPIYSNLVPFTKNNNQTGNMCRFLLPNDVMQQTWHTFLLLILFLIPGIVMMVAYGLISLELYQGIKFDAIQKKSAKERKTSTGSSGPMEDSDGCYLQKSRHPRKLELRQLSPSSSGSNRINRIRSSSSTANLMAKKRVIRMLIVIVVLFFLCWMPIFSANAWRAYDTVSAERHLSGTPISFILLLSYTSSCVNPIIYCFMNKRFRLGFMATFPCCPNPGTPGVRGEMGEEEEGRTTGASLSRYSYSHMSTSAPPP
Summary of the method: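 CCK1 sites on guinea pig pancreatic cells. Competition with 20 pM [125I]BH-CCK-8S, reported as pKI. At least three separate experiments give ± SEM. Where only two experiments were run, no error is given (approximate SEM 0.1 log units).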

[3] = biological target: T3, Gastrin/cholecystokinin type B receptor (Rattus norvegicus) (UniProt P30553); assay: Antagonist activity against CCK2 receptor estimated from single shifts of pentagastrin concentration-effect curves in the isolated rat stomach; […]; format: functional, tissue-based
T3 sequence (whole entry): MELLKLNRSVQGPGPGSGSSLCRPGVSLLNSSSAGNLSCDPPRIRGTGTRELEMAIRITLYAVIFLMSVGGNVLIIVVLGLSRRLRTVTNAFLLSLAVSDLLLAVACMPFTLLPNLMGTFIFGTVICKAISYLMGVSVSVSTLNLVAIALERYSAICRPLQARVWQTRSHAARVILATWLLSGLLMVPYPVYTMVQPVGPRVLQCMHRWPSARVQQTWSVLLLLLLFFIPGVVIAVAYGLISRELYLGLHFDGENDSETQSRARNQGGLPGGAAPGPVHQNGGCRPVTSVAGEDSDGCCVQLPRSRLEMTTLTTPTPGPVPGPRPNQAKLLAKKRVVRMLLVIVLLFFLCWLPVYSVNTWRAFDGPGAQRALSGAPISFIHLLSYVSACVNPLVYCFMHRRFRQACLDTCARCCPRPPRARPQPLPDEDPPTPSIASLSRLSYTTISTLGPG

[4] = Lipophilicity was measured in octanol/buffer (pH 7.4); format: physicochemical
Summary of the method: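 log D from partition between octanol and buffer at pH 7.4, given ± error.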

[5] = biological target: T4, Gastrin/cholecystokinin type B receptor (Canis lupus familiaris, UniProt P30552); assay: Concentration required to inhibit the binding of [125I]-BH-CCK-8S radioligand to canine gastric mucosa CCK2 receptor
T4 sequence (P30552 whole entry): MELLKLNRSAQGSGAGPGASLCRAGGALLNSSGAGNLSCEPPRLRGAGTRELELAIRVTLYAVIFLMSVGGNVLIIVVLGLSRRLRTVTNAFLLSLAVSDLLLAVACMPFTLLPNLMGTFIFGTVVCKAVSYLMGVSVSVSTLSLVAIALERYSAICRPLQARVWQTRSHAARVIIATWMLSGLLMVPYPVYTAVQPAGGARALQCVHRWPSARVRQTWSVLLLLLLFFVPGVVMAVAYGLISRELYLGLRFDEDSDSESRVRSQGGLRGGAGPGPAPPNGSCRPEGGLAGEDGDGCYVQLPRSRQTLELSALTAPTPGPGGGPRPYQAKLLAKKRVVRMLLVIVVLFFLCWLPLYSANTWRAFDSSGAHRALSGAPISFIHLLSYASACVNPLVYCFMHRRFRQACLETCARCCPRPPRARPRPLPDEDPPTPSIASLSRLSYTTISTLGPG
Summary of the method: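 Canine gastric mucosa. Competition with [125I]BH-CCK-8S for CCK2 binding sites, reported as pIC50 ± SEM.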

[6] = biological target: T5, Gastrin/cholecystokinin type B receptor (Rattus norvegicus, UniProt P30553); assay: Antagonist activity against CCK2 receptor estimated from single shifts of pentagastrin concentration-effect curves in the isolated rat stomach; format: functional, tissue-based; details: read-out: pA2 (converted)
T5 sequence (P30553 whole entry): T3 sequence (whole entry)

[7] = biological target: T6, Gastrin/cholecystokinin type B receptor (Canis lupus familiaris) (UniProt P30552); assay: Percent inhibition (i.v., 3.0 mg/Kg) against dog CCK2 receptor
T6 sequence (whole entry): T4 sequence (P30552 whole entry)
Summary of the method: (§1)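 Conscious dogs given a bolus iv or intraduodenally during pentagastrin-stimulated acid secretion. Result is the peak percentage inhibition of acid output in the first four collection periods (1 h) after dosing, ± SEM, with the number of replicates stated.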

[8] = biological target: T6, Gastrin/cholecystokinin type B receptor (Canis lupus familiaris); assay: Percent inhibition (i.v., 1.0 mg/Kg) against dog CCK2 receptor; summary of the method: as §1
[9] = biological target: T6, Gastrin/cholecystokinin type B receptor (Canis lupus familiaris); assay: Percent inhibition (i.d., 10.0 mg/Kg) against dog CCK2 receptor; summary of the method: as §1

| SMILES | Ki [1] | Ki [2] | further results |
| --- | --- | --- | --- |
| CNc1cccc(NC(=O)c2[nH]c(-c3ccccc3C)nc2CCC23CC4CC(CC(C4)C2)C3)c1 | 11200 nM | – | – |
| Cc1ccccc1-c1nc(C(=O)Nc2cccc(C(=O)O)c2)c(CC23CC4CC(CC(C4)C2)C3)[nH]1 | – | – | pA2 [3]: inactive |
| O=C(O)c1cccc(NC(=O)c2[nH]c(-c3ccccc3)nc2CCC23CC4CC(CC(C4)C2)C3)c1 | 316 nM | 1320 nM | – |
| Cc1cc(C)c(-c2nc(C(=O)Nc3ccc(C)c(C(=O)O)c3)c(CCC34CC5CC(CC(C5)C3)C4)[nH]2)c(C)c1 | 3.02 nM | 123 nM | logD [4]: 4.9; IC50 [5]: 39.8 nM; Kb [6]: 3.31 nM; inhibition [7]: 76% |
| O=C(O)c1cccc(NC(=O)c2[nH]c(-c3ccc4ccccc4c3)nc2CC2CCCCCC2)c1 | – | 2510 nM | pA2 [3]: inactive |
| Cc1ccccc1-c1nc(C(=O)Nc2cccc(C(=O)O)c2)c(CCC(C)C)[nH]1 | 8320 nM | 661 nM | Kb [6]: 26.3 nM |
| Cc1ccccc1-c1nc(CCC23CC4CC(CC(C4)C2)C3)c(C(=O)Nc2ccc(N(C)C)c(C(=O)O)c2)[nH]1 | – | 794 nM | – |
| Cc1ccccc1-c1nc(C(=O)Nc2cccc(CCC(=O)O)c2)c(CCC23CC4CC(CC(C4)C2)C3)[nH]1 | 6.92 nM | 302 nM | – |
| Cc1ccccc1-c1nc(C(=O)Nc2ccc(F)c(C(=O)O)c2)c(CCC23CC4CC(CC(C4)C2)C3)[nH]1 | – | 562 nM | – |
| O=C(O)c1cccc(NC(=O)c2cc(-c3ccc4ccccc4c3)[nH]c2CC2CCCCCC2)c1 | – | 3020 nM | pA2 [3]: inactive |
| COC(=O)c1cccc(NC(=O)c2[nH]c(-c3ccccc3C)nc2CCC23CC4CC(CC(C4)C2)C3)c1 | > 100000 nM | – | – |
| Cc1ccccc1-c1nc(C(=O)Nc2cccc(CC(=O)O)c2)c(CCC23CC4CC(CC(C4)C2)C3)[nH]1 | – | 398 nM | pA2 [3]: inactive |
| O=C(O)c1cccc(NC(=O)c2[nH]c(C3CCCCCCCCCCC3)nc2CCC23CC4CC(CC(C4)C2)C3)c1 | – | – | pA2 [3]: inactive |
| Cc1cccc(NC(=O)c2[nH]c(-c3ccccc3C)nc2CCC23CC4CC(CC(C4)C2)C3)c1 | > 100000 nM | – | – |
| COc1ccc(NC(=O)c2[nH]c(-c3ccccc3C)nc2CCC23CC4CC(CC(C4)C2)C3)cc1C(=O)O | – | – | pA2 [3]: inactive |
| Cc1ccc(NC(=O)c2nc(-c3ccccc3C)[nH]c2CCC23CC4CC(CC(C4)C2)C3)cc1C(=O)O | – | 417 nM | Kb [6]: 33.1 nM |
| Cc1ccccc1-c1cc(C(=O)Nc2cccc(C(=O)O)c2)c(CCC23CC4CC(CC(C4)C2)C3)[nH]1 | – | 2190 nM | pA2 [3]: inactive |
| Cc1ccccc1-c1nc(C(=O)Nc2cccc(C(=O)O)c2)c(CCC2CCCCC2)[nH]1 | 617 nM | 295 nM | – |
| Cc1cc(C)c(-c2nc(C(=O)Nc3cccc(C(=O)O)c3)c(CCC34CC5CC(CC(C5)C3)C4)[nH]2)c(C)c1 | 26.9 nM | 724 nM | – |
| Cc1ccc(NC(=O)c2[nH]c(C3(C)CCCCC3)nc2CCC23CC4CC(CC(C4)C2)C3)cc1C(=O)O | 3.31 nM | – | logD [4]: 4.91; IC50 [5]: 11.2 nM; inhibition [7]: 54% |
| O=C(O)c1cccc(NC(=O)c2cc(-c3ccccc3)[nH]c2CCC23CC4CC(CC(C4)C2)C3)c1 | – | 2090 nM | pA2 [3]: inactive |

Further lines, with some results ahead:

| Ki [1] | Ki [2] | SMILES | further results |
| --- | --- | --- | --- |
| 39.8 nM | 525 nM | O=C(O)c1cccc(NC(=O)c2[nH]c(C3CCCC3)nc2CCC23CC4CC(CC(C4)C2)C3)c1 | – |
| 27.5 nM | 776 nM | O=C(O)c1cccc(NC(=O)c2nc(C34CCC(CC3)CC4)[nH]c2COC23CC4CC(CC(C4)C2)C3)c1 | – |
| – | 562 nM | CC1(c2nc(C(=O)Nc3cccc(C(=O)O)c3)c(CCC34CC5CC(CC(C5)C3)C4)[nH]2)CCCCC1 | – |
| – | 2880 nM | CC(C)(C)c1nc(C(=O)Nc2cccc(C(=O)O)c2)c(CCC23CC4CC(CC(C4)C2)C3)[nH]1 | – |
| 13.8 nM | 537 nM | Cc1cc(C)c(-c2nc(C(=O)Nc3cccc(C(=O)O)c3)c(COC34CC5CC(CC(C5)C3)C4)[nH]2)c(C)c1 | logD [4]: 3.02; IC50 [5]: 63.1 nM; inhibition [8]: 61% |
| 20.4 nM | 324 nM | O=C(O)c1cccc(NC(=O)c2[nH]c(C34CCC(CC3)CC4)nc2CCC23CC4CC(CC(C4)C2)C3)c1 | – |
| – | 1450 nM | CC(C)c1nc(C(=O)Nc2cccc(C(=O)O)c2)c(CCC23CC4CC(CC(C4)C2)C3)[nH]1 | – |
| 13.5 nM | 562 nM | O=C(O)c1cccc(NC(=O)c2nc(C3CCCCC3)[nH]c2COC23CC4CC(CC(C4)C2)C3)c1 | logD [4]: 2.73; IC50 [5]: 19.5 nM; inhibition [8]: 76% |
| 141 nM | > 10000 nM | Cc1cccc(C)c1-c1nc(C(=O)Nc2cccc(C(=O)O)c2)c(CCC23CC4CC(CC(C4)C2)C3)[nH]1 | – |
| – | 1120 nM | CCCc1nc(C(=O)Nc2cccc(C(=O)O)c2)c(CCC23CC4CC(CC(C4)C2)C3)[nH]1 | – |
| – | 2340 nM | O=C(O)c1cccc(NC(=O)c2[nH]c(C3CC3)nc2CCC23CC4CC(CC(C4)C2)C3)c1 | – |
| – | 661 nM | Cc1ccccc1-c1nc(C(=O)Nc2cccc(C(=O)O)c2)c(CCC23CC4CC(CC(C4)C2)C3)[nH]1 | – |
| – | 575 nM | O=C(O)c1cccc(NC(=O)c2[nH]c(C3CCCCC3)nc2CCC23CC4CC(CC(C4)C2)C3)c1 | logD [4]: 4.12; IC50 [5]: 29.5 nM; inhibition [9]: 46%; inhibition [8]: 40% |
| – | 126 nM | O=C(O)c1cccc(NC(=O)c2[nH]c(C3CCCCCC3)nc2CCC23CC4CC(CC(C4)C2)C3)c1 | – |
| – | 617 nM | Cc1ccc(-c2nc(C(=O)Nc3cccc(C(=O)O)c3)c(CCC34CC5CC(CC(C5)C3)C4)[nH]2)c(C)c1 | – |
